≈ marks a conversion by molar mass, not a printed value.
system: Mycobacterium tuberculosis; experiment: Antimycobacterial activity against Mycobacterium tuberculosis H37Rv ATCC 27294 after 28 days by agar dilution technique; format: functional; conditions: H37Rv ATCC 27294, 672 h
How it was run: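 Agar dilution in Middlebrook 7H11 with OADC supplement. Two-fold serial dilutions from 50.0 down to 0.4 µg/mL were incorporated into the agar. Inoculum of H37Rv came from fresh 7H11/OADC slants, suspended in saline diluted to […]. 5 μL was spotted per tube, incubated at 37 °C and read after 28 days. MIC was the lowest concentration giving complete growth inhibition, done in triplicate.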

Q: CC(C)(C)c1ccc(-c2cn(C(CN3CCOCC3)c3ccc4sc5ccccc5c4c3)nn2)cc1 (stereo not drawn) was tested. Which MIC did it give?
A: 6.25 µg/mL (≈ 12.6 µM)

Q: For NNC(=O)c1ccncc1 [ISONIAZID], which MIC is on record?
A: 0.1 µg/mL (≈ 0.729 µM)

Q: With O=[N+]([O-])c1ccc(-c2cn(C(CN3CCCCC3)c3ccc4sc5ccccc5c4c3)nn2)cc1 (stereo not drawn) as the molecule, how does the MIC read?
A: 50 µg/mL (≈ 103 µM)

Q: For CCCCc1cn(C(CN2CCNCC2)c2ccc3sc4ccccc4c3c2)nn1 (stereo not drawn), which MIC is on record?
A: 12.5 µg/mL (≈ 29.8 µM)

Q: For OCCN1CCN(CC(c2ccc3sc4ccccc4c3c2)n2cc(-c3ccccc3)nn2)CC1 (stereo not drawn), which MIC is on record?
A: 12.5 µg/mL (≈ 25.8 µM)

Q: For Fc1ccc(-c2cn(C(CN3CCSCC3)c3ccc4sc5ccccc5c4c3)nn2)c(Cl)c1 (stereo not drawn), which MIC is on record?
A: 12.5 µg/mL (≈ 24.6 µM)

Q: Cc1ccc(-c2cn(C(CN3CCCCC3)c3ccc4sc5ccccc5c4c3)nn2)cc1 (stereo not drawn) was tested. Which MIC did it give?
A: 50 µg/mL (≈ 110 µM)

Q: How did the MIC turn out when O=[N+]([O-])c1ccc(-c2cn(C(CN3CCN(CCO)CC3)c3ccc4sc5ccccc5c4c3)nn2)cc1 (stereo not drawn) was run?
A: 12.5 µg/mL (≈ 23.6 µM)

Q: With O=[N+]([O-])c1ccc(-c2cn(C(CN3CCNCC3)c3ccc4sc5ccccc5c4c3)nn2)cc1 (stereo not drawn) as the molecule, how does the MIC read?
A: 3.12 µg/mL (≈ 6.44 µM)

Q: With CCCCc1cn(C(CN2CCCCC2)c2ccc3sc4ccccc4c3c2)nn1 (stereo not drawn) as the molecule, how does the MIC read?
A: 0.78 µg/mL (≈ 1.86 µM)

Q: Which MIC does the source give for CCCCc1cn(C(CN2CCOCC2)c2ccc3sc4ccccc4c3c2)nn1 (stereo not drawn) here?
A: 50 µg/mL (≈ 119 µM)

Q: For c1ccc(-c2cn(C(CN3CCSCC3)c3ccc4sc5ccccc5c4c3)nn2)cc1 (stereo not drawn), which MIC is on record?
A: 50 µg/mL (≈ 109 µM)

Q: With Fc1ccc(-c2cn(C(CN3CCNCC3)c3ccc4sc5ccccc5c4c3)nn2)c(Cl)c1 (stereo not drawn) as the molecule, how does the MIC read?
A: 1.56 µg/mL (≈ 3.17 µM)

Q: For Fc1ccc(-c2cn(C(CN3CCCCC3)c3ccc4sc5ccccc5c4c3)nn2)c(Cl)c1 (stereo not drawn), which MIC is on record?
A: 50 µg/mL (≈ 102 µM)

Q: How did the MIC turn out when c1ccc(-c2cn(C(CN3CCOCC3)c3ccc4sc5ccccc5c4c3)nn2)cc1 (stereo not drawn) was run?
A: 50 µg/mL (≈ 113 µM)

Q: NC(=O)c1cnccn1 [PYRAZINAMIDE] was tested. Which MIC did it give?
A: 50 µg/mL (≈ 406 µM)

Q: How did the MIC turn out when CCCCc1cn(C(CN2CCSCC2)c2ccc3sc4ccccc4c3c2)nn1 (stereo not drawn) was run?
A: 25 µg/mL (≈ 57.3 µM)

Q: With CC[C@@H](CO)NCCN[C@@H](CC)CO [ETHAMBUTOL] as the molecule, how does the MIC read?
A: 3.13 µg/mL (≈ 15.3 µM)

Q: With Cc1ccc(-c2cn(C(CN3CCNCC3)c3ccc4sc5ccccc5c4c3)nn2)cc1 (stereo not drawn) as the molecule, how does the MIC read?
A: 6.25 µg/mL (≈ 13.8 µM)

Q: How did the MIC turn out when Cc1ccc(-c2cn(C(CN3CCN(CCO)CC3)c3ccc4sc5ccccc5c4c3)nn2)cc1 (stereo not drawn) was run?
A: 50 µg/mL (≈ 100 µM)

Q: Which MIC does the source give for CC(C)(C)c1ccc(-c2cn(C(CN3CCSCC3)c3ccc4sc5ccccc5c4c3)nn2)cc1 (stereo not drawn) here?
A: 6.25 µg/mL (≈ 12.2 µM)

Q: CC(C)(C)c1ccc(-c2cn(C(CN3CCN(CCO)CC3)c3ccc4sc5ccccc5c4c3)nn2)cc1 (stereo not drawn) was tested. Which MIC did it give?
A: 25 µg/mL (≈ 46.3 µM)

Q: Fc1ccc(-c2cn(C(CN3CCOCC3)c3ccc4sc5ccccc5c4c3)nn2)c(Cl)c1 (stereo not drawn) was tested. Which MIC did it give?
A: 25 µg/mL (≈ 50.7 µM)

Q: Which MIC does the source give for c1ccc(-c2cn(C(CN3CCNCC3)c3ccc4sc5ccccc5c4c3)nn2)cc1 (stereo not drawn) here?
A: 12.5 µg/mL (≈ 28.4 µM)

Q: How did the MIC turn out when O=[N+]([O-])c1ccc(-c2cn(C(CN3CCOCC3)c3ccc4sc5ccccc5c4c3)nn2)cc1 (stereo not drawn) was run?
A: 50 µg/mL (≈ 103 µM)

Q: With Cc1ccc(-c2cn(C(CN3CCSCC3)c3ccc4sc5ccccc5c4c3)nn2)cc1 (stereo not drawn) as the molecule, how does the MIC read?
A: 12.5 µg/mL (≈ 26.6 µM)

Q: c1ccc(-c2cn(C(CN3CCCCC3)c3ccc4sc5ccccc5c4c3)nn2)cc1 (stereo not drawn) was tested. Which MIC did it give?
A: 0.78 µg/mL (≈ 1.78 µM)

Q: Which MIC does the source give for CC(C)(C)c1ccc(-c2cn(C(CN3CCCCC3)c3ccc4sc5ccccc5c4c3)nn2)cc1 (stereo not drawn) here?
A: 3.12 µg/mL (≈ 6.31 µM)

Q: For OCCN1CCN(CC(c2ccc3sc4ccccc4c3c2)n2cc(-c3ccc(F)cc3Cl)nn2)CC1 (stereo not drawn), which MIC is on record?
A: 12.5 µg/mL (≈ 23.3 µM)

Q: Which MIC does the source give for CC(C)(C)c1ccc(-c2cn(C(CN3CCNCC3)c3ccc4sc5ccccc5c4c3)nn2)cc1 (stereo not drawn) here?
A: 6.25 µg/mL (≈ 12.6 µM)

Q: How did the MIC turn out when Cc1ccc(-c2cn(C(CN3CCOCC3)c3ccc4sc5ccccc5c4c3)nn2)cc1 (stereo not drawn) was run?
A: 25 µg/mL (≈ 55 µM)

Q: With CCCCc1cn(C(CN2CCN(CCO)CC2)c2ccc3sc4ccccc4c3c2)nn1 (stereo not drawn) as the molecule, how does the MIC read?
A: 6.25 µg/mL (≈ 13.5 µM)

Q: With O=[N+]([O-])c1ccc(-c2cn(C(CN3CCSCC3)c3ccc4sc5ccccc5c4c3)nn2)cc1 (stereo not drawn) as the molecule, how does the MIC read?
A: 25 µg/mL (≈ 49.8 µM)
